Hits are enriched below; roughly 5.9% of the tested compounds scored in any of these assays.
GASC1 inh = blocks human GASC-1 (KDM4C) demethylase activity; GST-KDM4C 2-372, H3K9me3 peptide, LANCE TR-FRET; inhibition, % at 12.5 µM; 96,000 compounds, 0.15% hits;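 active = mean replicate inhibition above about 25%, with at least 55% of replicates also reaching it, limit read from the data, passing the limit was not always enough; inconclusive = only one of those two conditions met; inactive = neither condition met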
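Material: GST-tagged GASC-1 (JMJD2C) catalytic fragment, aa 2-372 / Quantity: enzyme final amount 10 nM / Medium: HEPES buffer, pH 7.5, plus ascorbate / Doses: one test concentration per compound / Incubation: 30 min reaction, 60 min detection, RT / Measured by: LANCE TR-FRET / Read-out: inhibition from TR-FRET ratio decrease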
Pf Dd2 growth = P. falciparum Dd2 growth inhibition. SYBR Green, 72 h; active compounds read low. activity change, % at 10 µM. 94,000 compounds, 2.3% hits. AID 1159554; in the data active = activity change below about -80%; inconclusive = no clear call, values can overlap the other calls
IDH1 mut inh = IDH1 R132H (human) inhibition. 70,000 compounds, 0.18% hits. inhibition, % at 10 µM. O75874. IDH1 R132H reductase, diaphorase/resazurin fluorescence, 60 min. AID 624101; in the data active = inhibition above about 34%; inconclusive = no clear call, values can overlap the other calls; inactive = below about 11%;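 also: 0% = DMSO and 100% = no enzyme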
Target sequence (O75874 whole entry R132H): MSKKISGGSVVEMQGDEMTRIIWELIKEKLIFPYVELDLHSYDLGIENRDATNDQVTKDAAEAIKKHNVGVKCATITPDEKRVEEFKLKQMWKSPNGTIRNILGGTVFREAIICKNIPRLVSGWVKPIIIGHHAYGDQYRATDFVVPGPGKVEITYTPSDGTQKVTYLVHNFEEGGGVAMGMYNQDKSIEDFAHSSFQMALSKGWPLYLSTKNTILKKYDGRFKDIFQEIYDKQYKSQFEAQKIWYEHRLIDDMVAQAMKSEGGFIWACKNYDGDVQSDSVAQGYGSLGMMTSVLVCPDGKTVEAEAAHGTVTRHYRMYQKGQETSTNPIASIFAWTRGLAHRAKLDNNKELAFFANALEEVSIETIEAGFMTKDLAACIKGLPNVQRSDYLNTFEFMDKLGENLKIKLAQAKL
T cruzi growth-1 = blocks T. cruzi growth in NIH3T3 culture. AID 624255. 77,000 compounds, 5.9% hits. inhibition, % at 8.34 µM. T. cruzi beta-gal in NIH3T3, GalScreen luminescence, 90 h;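 active = mean inhibition above about 93%, with at least 55% of replicates each passing it, limit read from the data, passing the limit was not always enough; inconclusive = only one of those two conditions holds; inactive = neither condition holds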
T cruzi growth-2 = Trypanosoma cruzi proliferation inhibition; shares compounds with T cruzi growth-1; T. cruzi beta-gal in NIH3T3, GalScreen luminescence, 90 h; inhibition, % at 8.35 µM; 5,600 compounds, 72% hits;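 active = mean replicate inhibition above about 95% and at least 55% of replicates individually reaching it, limit read from the data; inconclusive = only one of the two criteria is met; inactive = neither criterion is met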
T cruzi growth-3 = inhibitors of T. cruzi proliferation | 5,600 compounds, 21% hits | T. cruzi beta-gal in NIH3T3, GalScreen luminescence, 90 h | AID 651740 | shares compounds with T cruzi growth-1 | inhibition, % at 2.09 µM;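 active = mean inhibition above about 95%, with at least 55% of replicates also reaching it, limit read from the data; inconclusive = meets just one of the two conditions; inactive = meets neither condition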;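 also: plate controls were neutral control median for no effect and positive control median for full effect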
3T3 cytotox = NIH/3T3 (mouse) viability loss; shares compounds with T cruzi growth-1; NIH/3T3 viability, CellTiter-Glo ATP luminescence, 90 h; cytotoxicity (signal decrease), % at 8.35 µM; 5,600 compounds, 14% hits; AID 651742;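 active = mean signal decrease across replicates above about 35% based on untreated-well scatter, with enough replicates individually passing, limit read from the data; inconclusive = no rule stated though some were filed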;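 also: 0% = median of neutral control wells and 100% = median of positive control wells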
NIH3T3 tox 2 = kills mouse NIH/3T3 fibroblasts; 5,600 compounds, 56% hits; inhibition, % at 24.9 µM; NIH/3T3 viability, CellTiter-Glo ATP luminescence, 90 h; shares compounds with T cruzi growth-1;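 active = mean loss of cell viability signal at or above a set limit, and enough replicates individually reaching it; inconclusive = meets only the mean limit or only the replicate share; inactive = meets neither condition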;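 also: 0% = median of neutral control wells and 100% = median of positive control wells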
* hit, by the source's call; ? = inconclusive; . = not tested or not shown; ! = a repeat was not active.

SMILES	GASC1 inh	Pf Dd2 growth	IDH1 mut inh	T cruzi growth-1	T cruzi growth-2	T cruzi growth-3	3T3 cytotox	NIH3T3 tox 2
C[C@H]1CN([C@@H](C)CO)C(=O)c2cccc(NC(=O)c3nc4ccccc4s3)c2O[C@@H]1CN(C)Cc1ccc(C(=O)Nc2ccccc2N)cc1	0	-89*	0	106*	107*	92	11	?
Cc1cc(Cl)ccc1NC(=O)CSc1nnc(-c2cccs2)n1-c1ccccc1	.	.	0	.	.	.	.	.
C[C@H](CO)N1C[C@H](C)[C@H](CN(C)Cc2ccccc2)Oc2ccc(NS(=O)(=O)c3ccc(F)cc3)cc2CC1=O	1	-41	4	72	.	.	.	.
C[C@@H]1CN([C@@H](C)CO)S(=O)(=O)c2ccc(-c3cccc(F)c3)cc2O[C@H]1CN(C)C	0	.	0	-34	.	.	.	.
COc1ccc(CNC(=O)c2cc3c(c(-c4cccc(-c5ccc(C#N)cc5)c4)n2)[C@H](CCO)N([S@@](=O)C(C)(C)C)C3)cc1	-4	-69	0	?	103*	93	19	30*
CNC[C@H]1Oc2cc(C#Cc3ccccn3)ccc2S(=O)(=O)N([C@H](C)CO)C[C@H]1C	1	-22	0	99*	109*	69	-8	29
CCn1c(SCC(=O)Nc2ccccc2OC)nnc1-c1ccco1	.	.	-1	.	.	.	.	.
C[C@H](CO)N1C[C@H](C)[C@H](CN(C)Cc2ccccc2)Oc2ncc(C#CC3(O)CCCC3)cc2C1=O	1	-4	-1	102*	46	42	10	19
C[C@@H]1CCCCO[C@H](CN(C)C(=O)Nc2ccccc2)[C@@H](C)CN([C@H](C)CO)C(=O)c2cc(NC(=O)C3CCCCC3)ccc2O1	0	-11	0	56	.	.	.	.
COc1ccc2c(c1)O[C@@H]1COc3cc4c(cc3[C@]1(O)C2=O)OCO4	.	.	0	.	.	.	.	.
C[C@@H]1CN([C@@H](C)CO)S(=O)(=O)c2ccc(-c3ccncc3)cc2O[C@@H]1CN(C)Cc1ccc(Oc2ccccc2)cc1	1	-84*	0	?	99*	108*	74*	74*
COc1cc(OC)c(OC)cc1CN1CCN(Cc2ccccn2)CC1	.	.	0	.	.	.	.	.
N#C[C@H]1[C@H](c2ccc(C3=CCCCC3)cc2)[C@@H](CO)N1C(=O)NC1CCCCC1	2	-20	.	104*	104*	80	-2	77*
C[C@H]1CN([C@@H](C)CO)C(=O)c2cc(C#Cc3ccccc3F)cnc2O[C@H]1CN(C)S(=O)(=O)c1ccccc1F	-4	-39	0	97*!	107*	77	60*	40*
COCC(=O)N1CCCCN2[C@H](CO)[C@@H](c3ccc(C#Cc4ccc(OC)cc4)cc3)[C@H]2C1	2	6	.	92	.	.	.	.
CCCN(C)C[C@H]1OCCCC[C@@H](C)Oc2ccc(NC(=O)C3CCCCC3)cc2C(=O)N([C@@H](C)CO)C[C@H]1C	1	-81*	.	102*	104*	50	4	9
COc1cccc(C#Cc2ccc3c(c2)O[C@H](CN(C)C)[C@H](C)CN([C@H](C)CO)S3(=O)=O)c1	-1	-71	0	-43	.	.	.	.
O=C(NCCCN1CCCC1=O)c1cc2ccccc2oc1=O	.	.	0	.	.	.	.	.
Cc1nnn(C23CC4CC(CC(C(=O)NC5CCCCCC5)(C4)C2)C3)n1	.	.	0	.	.	.	.	.
C[C@H]1CCCCO[C@@H](CN(C)C(=O)Nc2ccc(C(F)(F)F)cc2)[C@@H](C)CN([C@@H](C)CO)C(=O)c2cc(NS(=O)(=O)c3ccc(Cl)cc3)ccc2O1	-2	-36	.	2	.	.	.	.
C[C@@H]1CN([C@@H](C)CO)C(=O)c2cc(N(C)C)ccc2O[C@@H](C)CCCCO[C@H]1CN(C)Cc1ccccc1	0	-17	-1	99*	100*	71	14	0
O=C(CNS(=O)(=O)c1cc(Cl)ccc1Cl)Nc1cccc([N+](=O)[O-])c1	.	.	0	.	.	.	.	.
C[C@@H]1CCCCO[C@H](CN(C)S(=O)(=O)c2ccccc2)[C@H](C)CN([C@H](C)CO)C(=O)c2cc(NS(=O)(=O)c3ccccc3)ccc2O1	0	-43	.	107*	115*	41	-21	-18
O=C(C[C@@H]1CC[C@H]2[C@@H](COC[C@H](O)CN2Cc2cccc(C(F)(F)F)c2)O1)NCc1ccc(Cl)cc1	0	-21	.	125*	110*	22	3	28*
OC[C@H]1[C@H](c2ccc(C#Cc3ccccc3)cc2)[C@H]2CN(Cc3cncnc3)CCCCN21	0	-11	.	104*	107*	71	32	103*
SMILES	GASC1 inh	Pf Dd2 growth	IDH1 mut inh	T cruzi growth-1	T cruzi growth-2	T cruzi growth-3	3T3 cytotox	NIH3T3 tox 2
C[C@H]1CN([C@@H](C)CO)S(=O)(=O)c2ccc(C#CC3CC3)cc2O[C@@H]1CN(C)CC1CCOCC1	-3	-14	0	?	103*	78	14	99*
Cn1c(SCC(=O)Nc2ccc(C(=O)O)cc2)nnc1-c1ccc(Cl)cc1Cl	.	.	0	.	.	.	.	.
CNC[C@@H]1Oc2cc(C#Cc3ccc(OC)cc3)ccc2S(=O)(=O)N([C@H](C)CO)C[C@H]1C	-3	-56	1	103*	107*	81	15	105*
CCNC(=O)[C@@H]1[C@@H](CO)[C@@H]2Cn3c(ccc(C4=CCCC4)c3=O)[C@@H]2N1C(=O)CC1CC1	1	8	.	?	55	18	0	-11
COc1ccc(NC(=O)Nc2ccc3c(c2)C(=O)N([C@@H](C)CO)C[C@@H](C)[C@@H](CN(C)C(=O)Nc2cccc4ccccc24)OCCCC[C@@H](C)O3)cc1	-5	-70	.	?	103*	74	6	-9
CN1c2ccc(-c3cccc(F)c3)cc2[C@H]2[C@H](CCN2C(=O)CC2CC2)[C@@H]1CO	0	-4	.	98*	102*	67	28	2
CS(=O)(=O)N(CC(=O)Nc1ccc2c(c1)OCCO2)c1cccc(F)c1	.	.	0	.	.	.	.	.
O=c1c2c3c(sc2nc(SCc2nc(-c4cccs4)no2)n1-c1ccccc1)CCCC3	.	.	-1	.	.	.	.	.
CC(C)CC#Cc1ccc2c(c1)O[C@H](CN(C)Cc1ccccn1)[C@H](C)CN([C@H](C)CO)S2(=O)=O	2	-64	-4	115*	106*	56	12	107*
Cc1ccccc1S(=O)(=O)N1C[C@@H](O)COC[C@@H]2O[C@H](CC(=O)N3CCN(C)CC3)CC[C@H]21	-3	.	.	?	-27	-15	-5	2
O=C1C(=O)N(Cc2ccco2)C(c2cccc(Oc3ccccc3)c2)C1C(=O)c1cccs1 (stereo not given)	.	.	0	.	.	.	.	.
